According to ChEMBL document CHEMBL3232850, “Anti-inflammatory labdane diterpenoids from Lagopsis supina” (J Nat Prod, 2014):

Columns and labels:
[1] = Antiinflammatory activity in […] BV2 cells assessed as inhibition of LPS-induced nitric oxide production at 80 uM by Griess assay; type: functional; conditions: Mus musculus, BV-2
[2] = Antiinflammatory activity in […] BV2 cells assessed as inhibition of LPS-induced nitric oxide production by Griess assay; type: functional, cell-based; conditions: BV-2
How it was run: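 BV-2 microglial cells were stimulated with lipopolysaccharide, and NO production was measured by the Griess assay. Inhibition is reported as IC50 values in μM.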

[3] = Cytotoxicity against […] LPS-treated BV2 cells assessed as cell viability up to 80 uM after 24 hrs by MTT assay; type: cell-based; conditions: bv-2, 24 h

Structure (SMILES): CC(=O)O[C@@H]1[C@H](O)[C@@H](C)[C@](O)(CCc2ccoc2)[C@@]2(C)CCCC(C)(C)[C@H]12
- inhibition at 80 µM [1]: < 50%

Structure (SMILES): CC(=O)O[C@@H]1[C@H](OC(C)=O)[C@@H](C)[C@](O)(CCc2ccoc2)[C@@]2(C)CCCC(C)(C)[C@H]12
- inhibition at 80 µM [1]: < 50%

Structure (SMILES): CC(=O)O[C@@H]1[C@H](O)[C@@H](C)[C@]2(CC[C@]3(CO[C@@H](O)C3)O2)[C@@]2(C)CCCC(C)(C)[C@H]12
- inhibition at 80 µM [1]: < 50%

Structure (SMILES): CC(=O)O[C@@H]1[C@H](O)[C@@H](C)[C@]2(CC[C@]3(CO[C@H](O)C3)O2)[C@@]2(C)CCCC(C)(C)[C@H]12
- inhibition at 80 µM [1]: < 50%

Structure (SMILES): CC(=O)O[C@@H]1[C@H](O)[C@@H](C)[C@]2(CC[C@@]3(CO[C@H](O)C3)O2)[C@@]2(C)CCCC(C)(C)[C@H]12
- inhibition at 80 µM [1]: < 50%

Structure (SMILES): CC(=O)O[C@@H]1[C@H](O)[C@@H](C)[C@]2(CC[C@@]3(CO[C@@H](O)C3)O2)[C@@]2(C)CCCC(C)(C)[C@H]12
- inhibition at 80 µM [1]: < 50%

Structure (SMILES): COC1C=C(CC[C@@]2(O)[C@H](C)[C@@H](O)[C@@H](OC(C)=O)[C@H]3C(C)(C)CCC[C@@]32C)C(=O)O1 (stereo not given in full)
- IC50 [2]: 16.2 µM
- Activity [3]: Non-toxic

Structure (SMILES): CCC(=O)C(OC(C)=O)[C@H]1C(C)(C)CCC[C@]1(C)C(=O)CCc1ccoc1 (stereo not given in full)
- inhibition at 80 µM [1]: < 50%

Structure (SMILES): CCC(=O)C(OC(C)=O)[C@H]1C(C)(C)CCC[C@]1(C)C(=O)CCC1=CCOC1=O (stereo not given in full)
- IC50 [2]: 34.9 µM
- Activity [3]: Non-toxic

Structure (SMILES): CC1(C)CCC[C@@]2(C)C1=CC(=O)[C@](C)(O)[C@]2(O)CCc1ccoc1
- inhibition at 80 µM [1]: < 50%

Structure (SMILES): CC(=O)O[C@H]1[C@@H](O)[C@H]2C(C)(C)CCC[C@]2(C)[C@@](O)(CCc2ccoc2)[C@@H]1C
- inhibition at 80 µM [1]: < 50%

Structure (SMILES): C[C@@H]1[C@@H](O)[C@@H](O)[C@H]2C(C)(C)CCC[C@]2(C)[C@@]1(O)CCc1ccoc1
- inhibition at 80 µM [1]: < 50%

Structure (SMILES): C[C@@H]1C(=O)C=C2C(C)(C)CCC[C@]2(C)[C@@]1(O)CCc1ccoc1
- IC50 [2]: 14.9 µM
- Activity [3]: Non-toxic

Structure (SMILES): C[C@@H]1[C@@H](O)C(=O)[C@H]2C(C)(C)CCC[C@]2(C)[C@@]1(O)CCc1ccoc1
- inhibition at 80 µM [1]: < 50%

Structure (SMILES): CC1=C(CCc2ccoc2)[C@@]2(C)CCCC(C)(C)C2=CC1=O
- IC50 [2]: 34 µM
- Activity [3]: Non-toxic

Structure (SMILES): O=c1c(O)c(-c2ccc(O)c(O)c2)oc2cc(O)cc(O)c12 [QUERCETIN]
- IC50 [2]: 10 µM
